From PubChem BioAssay
TNAP inh no acc: human TNAP enzyme inhibitors, primary screen, biochemical, luminescent, no phosphate acceptor, uHTS | purified TNAP, CDP-star luminescence, 30 min | inhibition, % at 20 µM | 0.26% of 200,000 active;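 active means tissue-nonspecific alkaline phosphatase inhibition above about 50% at 20 µM in the single-dose screen, limit read from the data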;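 further: 0% = DMSO negative control and 100% = EDTA positive control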
Target sequence (P05186 whole entry, looked up): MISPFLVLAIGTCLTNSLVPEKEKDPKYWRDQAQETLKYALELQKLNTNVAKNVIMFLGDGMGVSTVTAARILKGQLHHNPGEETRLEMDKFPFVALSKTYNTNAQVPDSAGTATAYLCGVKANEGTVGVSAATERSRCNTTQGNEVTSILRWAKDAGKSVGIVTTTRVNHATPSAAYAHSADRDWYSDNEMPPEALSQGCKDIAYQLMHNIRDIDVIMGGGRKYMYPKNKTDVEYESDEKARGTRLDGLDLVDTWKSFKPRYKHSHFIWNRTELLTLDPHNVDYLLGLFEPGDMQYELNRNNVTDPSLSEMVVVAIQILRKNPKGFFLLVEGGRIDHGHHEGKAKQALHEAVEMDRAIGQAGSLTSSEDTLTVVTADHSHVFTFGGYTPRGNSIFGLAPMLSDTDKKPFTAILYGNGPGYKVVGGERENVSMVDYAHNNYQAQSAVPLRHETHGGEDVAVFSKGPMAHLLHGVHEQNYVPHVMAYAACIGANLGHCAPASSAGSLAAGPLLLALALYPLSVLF
TNAP inh hiacc: human TNAP enzyme inhibitors, primary screen, biochemical, luminescent, high phosphate acceptor level, uHTS | 0.03% of 200,000 active | purified TNAP, CDP-star luminescence, 1 M DEA | inhibition, % at 20 µM;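 active means over 50% inhibition of tissue-nonspecific alkaline phosphatase at 20 µM in the single-dose screen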;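 further: plate controls were DMSO wells for no effect and EDTA-quenched wells as full inhibition for full effect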
TNAP act hiacc: TNAP activators at high phosphate acceptor level, primary screen, biochemical, luminescence, uHTS. activation factor at 20 µM. purified TNAP, CDP-star luminescence, 1 M DEA, 30 min; stronger effect = higher value; 0 = EDTA background, 1 = DMSO-only activity. Alkaline phosphatase, tissue-nonspecific isozyme (Homo sapiens), P05186. 200,000 tested, under 10 active;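 active means activation factor at least 2 at 20 µM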
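Dosing: 20 µM single point. System: human TNAP. Amount: TNAP 1/800 final. Incubation: 30 min, room temperature. Read-out: TNAP activation factor scaled between EDTA and DMSO control wells. Signal: luminescence from CDP-star hydrolysis. Medium: 1 M DEA, pH 9.8, Mg2+, Zn2+. Control set: EDTA negative control, DMSO positive control.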
Arbovirus anti: antivirals against arbovirus infection, primary screen, cell-based, full library, 10K replicate subset | arbovirus infection cell-based antiviral screen | inhibition, % at 10 µM | 0.37% of 200,000 active | AID 1251, 2008; in the data active means inhibition above about 30%
WT yeast gro inh: growth inhibition of WT strain, primary screen, mitochondrial fusion inhibitor project, WT and mutant strains, chemical genetic | mitochondrial fusion phenotypic screen | inhibition, % at 10 µM | 2.1% of 190,000 active; in the data active means inhibition above about 58%; tested in S. cerevisiae
* marks the source's active call; other numbers are inactive results. Only some compounds are listed: those with a hit (about 2.6% of all), similar ones and a draw of the others.

SMILES	TNAP inh no acc	TNAP inh hiacc	TNAP act hiacc	Arbovirus anti	WT yeast gro inh
CCC(C(=O)Nc1sc(C(N)=O)c(C)c1C(=O)OC)c1ccccc1 (stereo not given)	-5	-1	1	-28	-7
CC(C)(C)c1cc(/C=N/O)cc(C(C)(C)C)c1O	-8	-2	1	17	80*
Cc1ccc(-c2csc(NC(=O)/C=C/c3ccco3)c2C(=O)O)cc1	-9	-6	1.1	71*	13
CNc1nc(-c2ccccn2)nnc1-c1ccccc1	3	-4	1	-33	8
O=[N+]([O-])c1cc([N+](=O)[O-])c(N2CCCCCC2)cc1NCCO	7	12	0.9	2	80*
CCCc1ccc(Oc2c(-c3ccc(O)c(C)c3O)n[nH]c2C)cc1	-3	-2	1	-14	90*
CC(C)C(NS(=O)(=O)c1c(Cl)cccc1Cl)C(=O)OCC(=O)c1c[nH]c2ccccc12 (stereo not given)	-10	-3	1	-19	-1
Cn1cnnc1SCC(=O)Nc1nc(-c2ccccc2)cs1	-4	-3	1	-2	0
c1ccc(-c2nnc(-c3ccccn3)nc2NC2CCCCC2)cc1	-2	-3	1	-37	63*
COc1cc(-c2nc3ccccn3c2/N=C/c2cc(OC)c(O)cc2Cl)ccc1O	26	24	0.8	1	18
CCN=C1S/C(=C\c2ccc(-c3cccc(C(=O)O)c3)o2)C(=O)N1CC	1	1	1	41*	-16
COc1ccc(-n2ncc3c(NCc4ccccn4)ncnc32)cc1	-7	-2	1	-9	-5
Cc1cc(C)c2nc(C(F)(F)F)nc(N3CC(C)OC(C)C3)c2c1 (stereo not given)	-4	0	1	0	77*
OCCNc1nc(-c2ccccc2)c2cc(Cl)ccc2n1	-14	-9	1.1	-19	6
CN(c1ccc(O)cc1)c1nc(-c2cccs2)cs1	-11	-3	1	1	67*
Cc1ccc(NC(=S)NCC(C)CSc2ccc(Cl)cc2)cc1 (stereo not given)	-89	-18	1.2	-27	81*
Cc1ccc(CNC(=O)CCNC(=O)c2ccco2)cc1	-3	-4	1	4	95*
CCOC(=O)c1ccc(N2CCN(c3ccc(F)cc3)CC2)c(NC(=O)Nc2cccc(OC)c2)c1	-16	-8	1.1	2	0
Fc1ccc(NC(=S)NCCc2ccc(Cl)cc2)cc1	1	-3	1	-16	57
Cc1ncc(CO)c(/C=N/NC(=O)c2cc(Br)ccc2O)c1O	58*	4	1	23	9
Clc1ccc(OCCOCCN2CCc3ccccc3C2)c(Cl)c1	-6	2	1	-21	70*
CC(=O)Nc1ccc(NC(=S)NC(=O)c2ccc([N+](=O)[O-])cc2)cc1	4	-5	1.1	4	-3
CC1(C)CC(=O)C2=C(C1)N=c1s/c(=C/c3ccc(F)c(F)c3)c(=O)n1C2c1ccc(F)cc1 (stereo not given)	-2	5	1	-14	76*
O=C(Nc1ccccc1C(=O)O)/C(=C/c1ccc([N+](=O)[O-])cc1)NC(=O)c1ccc(Br)o1	-9	2	1	14	1
O=C(COc1ccccc1[N+](=O)[O-])NNC(=O)Nc1cccc2ccccc12	-80	3	1	-1	14
Cc1cccc(Sc2nc(-c3ccccc3)ncc2C(=O)O)c1	-2	-5	1.1	32*	-16
CCc1ccc(OCC(=O)N2c3ccccc3CCc3ccccc32)cc1	-6	-5	1	-12	81*
O=C(Nc1ccc(Cl)c(S(=O)(=O)Nc2ccccc2Cl)c1)c1cccs1	-4	-3	1	20	84*
O=C(/C=C/c1ccc(Br)o1)NC(c1ccccc1)c1ccccc1	5	0	1	3	63*
OCC1(Cc2ccccc2)CCN(Cc2cnc(-c3cccc4ccccc34)nc2)CC1	-6	-3	1	10	19
